The subject of one test is HeLa. In words: Cytotoxicity against human HeLa cells after 72 hrs by MTT assay. The test is classed as functional, cell-based. The gist of the method:
(§1)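 Cells seeded at 2000/well and held 24 h at 37 °C, 5% CO2 before treatment. After a 3 h MTT incubation, medium was replaced by DMSO. Absorbance read at 550 nm against a 690 nm reference, with OD taken as proportional to viable cell number.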
A general note: Tetrazolium dyes change colour on reduction, which living cells bring about.

Test [1] concerns the target Tyrosine-protein phosphatase non-receptor type 6 (Homo sapiens, UniProt P29350). In words: Inhibition of SHP1.
Test [2] deals with T1, Tyrosine-protein phosphatase non-receptor type 11 (Homo sapiens, UniProt Q06124).
T1 sequence (Q06124 whole entry): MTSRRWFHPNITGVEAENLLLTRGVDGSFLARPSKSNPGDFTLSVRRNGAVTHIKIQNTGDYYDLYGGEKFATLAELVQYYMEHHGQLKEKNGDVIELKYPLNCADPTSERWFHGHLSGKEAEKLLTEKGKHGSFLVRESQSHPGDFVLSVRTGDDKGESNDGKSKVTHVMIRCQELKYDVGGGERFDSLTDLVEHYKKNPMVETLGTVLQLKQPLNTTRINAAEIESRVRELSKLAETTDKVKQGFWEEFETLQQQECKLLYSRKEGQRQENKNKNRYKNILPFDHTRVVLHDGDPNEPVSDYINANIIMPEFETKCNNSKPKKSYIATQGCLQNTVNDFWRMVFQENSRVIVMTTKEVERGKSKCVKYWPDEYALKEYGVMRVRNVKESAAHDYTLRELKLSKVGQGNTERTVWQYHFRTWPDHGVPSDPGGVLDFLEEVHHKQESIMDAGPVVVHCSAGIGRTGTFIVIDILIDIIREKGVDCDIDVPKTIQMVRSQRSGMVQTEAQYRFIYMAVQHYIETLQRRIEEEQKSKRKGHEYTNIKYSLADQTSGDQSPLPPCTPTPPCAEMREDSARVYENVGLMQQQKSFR
In words: Inhibition of SHP2.

In test [3] the target is Receptor-type tyrosine-protein phosphatase F (Homo sapiens, UniProt P10586). Description: Inhibition of human LAR.
Sequence of Receptor-type tyrosine-protein phosphatase F (P10586 whole entry): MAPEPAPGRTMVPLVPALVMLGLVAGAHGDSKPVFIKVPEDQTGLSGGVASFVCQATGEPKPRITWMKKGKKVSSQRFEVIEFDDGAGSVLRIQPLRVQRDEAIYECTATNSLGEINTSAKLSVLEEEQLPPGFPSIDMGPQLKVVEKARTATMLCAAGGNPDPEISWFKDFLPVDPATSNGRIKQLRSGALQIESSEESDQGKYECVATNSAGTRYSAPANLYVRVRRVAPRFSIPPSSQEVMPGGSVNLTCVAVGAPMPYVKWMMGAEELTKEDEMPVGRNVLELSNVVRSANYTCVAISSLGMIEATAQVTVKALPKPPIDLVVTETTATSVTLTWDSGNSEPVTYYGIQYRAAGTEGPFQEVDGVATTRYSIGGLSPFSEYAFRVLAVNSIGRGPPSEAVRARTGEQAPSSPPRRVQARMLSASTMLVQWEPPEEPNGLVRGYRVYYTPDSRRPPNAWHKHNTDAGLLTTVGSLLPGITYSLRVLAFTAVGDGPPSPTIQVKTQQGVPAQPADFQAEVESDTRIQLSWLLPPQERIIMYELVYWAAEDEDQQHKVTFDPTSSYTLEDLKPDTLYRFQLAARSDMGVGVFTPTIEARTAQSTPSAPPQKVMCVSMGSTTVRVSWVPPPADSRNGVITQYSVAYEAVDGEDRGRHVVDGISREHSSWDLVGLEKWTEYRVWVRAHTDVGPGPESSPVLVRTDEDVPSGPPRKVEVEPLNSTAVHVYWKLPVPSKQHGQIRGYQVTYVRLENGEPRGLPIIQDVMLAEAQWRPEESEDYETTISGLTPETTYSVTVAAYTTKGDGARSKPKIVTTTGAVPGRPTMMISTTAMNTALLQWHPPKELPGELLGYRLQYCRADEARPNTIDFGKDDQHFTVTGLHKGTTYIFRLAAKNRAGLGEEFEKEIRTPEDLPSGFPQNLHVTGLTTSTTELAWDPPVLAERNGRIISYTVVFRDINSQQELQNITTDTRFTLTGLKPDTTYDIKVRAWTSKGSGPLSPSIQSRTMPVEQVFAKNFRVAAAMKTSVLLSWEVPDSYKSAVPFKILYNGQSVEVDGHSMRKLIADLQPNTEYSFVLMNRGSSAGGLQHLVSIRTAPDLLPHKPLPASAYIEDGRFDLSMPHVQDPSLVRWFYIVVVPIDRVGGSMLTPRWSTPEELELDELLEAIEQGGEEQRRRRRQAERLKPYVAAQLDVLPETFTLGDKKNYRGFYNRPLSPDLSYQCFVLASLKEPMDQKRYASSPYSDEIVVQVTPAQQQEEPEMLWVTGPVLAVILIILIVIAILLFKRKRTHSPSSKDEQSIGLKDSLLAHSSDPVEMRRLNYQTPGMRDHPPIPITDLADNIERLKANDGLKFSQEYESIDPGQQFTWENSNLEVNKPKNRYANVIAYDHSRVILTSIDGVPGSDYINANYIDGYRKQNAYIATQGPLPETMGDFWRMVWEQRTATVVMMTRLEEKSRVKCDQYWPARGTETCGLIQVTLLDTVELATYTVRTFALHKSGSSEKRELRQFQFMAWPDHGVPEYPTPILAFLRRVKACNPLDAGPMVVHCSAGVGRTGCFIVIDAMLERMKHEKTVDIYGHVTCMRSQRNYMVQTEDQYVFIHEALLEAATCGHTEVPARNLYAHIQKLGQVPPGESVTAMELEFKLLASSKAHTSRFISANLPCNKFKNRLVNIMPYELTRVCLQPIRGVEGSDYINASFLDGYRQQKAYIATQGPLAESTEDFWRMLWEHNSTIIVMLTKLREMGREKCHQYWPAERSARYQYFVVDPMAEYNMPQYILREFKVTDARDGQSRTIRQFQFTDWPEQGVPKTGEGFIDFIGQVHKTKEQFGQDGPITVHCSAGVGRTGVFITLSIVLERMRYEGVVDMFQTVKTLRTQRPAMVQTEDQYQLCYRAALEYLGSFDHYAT
Test [4] deals with T2, M-phase inducer phosphatase 1 (Homo sapiens, UniProt P30304).
T2 sequence (P30304 whole entry): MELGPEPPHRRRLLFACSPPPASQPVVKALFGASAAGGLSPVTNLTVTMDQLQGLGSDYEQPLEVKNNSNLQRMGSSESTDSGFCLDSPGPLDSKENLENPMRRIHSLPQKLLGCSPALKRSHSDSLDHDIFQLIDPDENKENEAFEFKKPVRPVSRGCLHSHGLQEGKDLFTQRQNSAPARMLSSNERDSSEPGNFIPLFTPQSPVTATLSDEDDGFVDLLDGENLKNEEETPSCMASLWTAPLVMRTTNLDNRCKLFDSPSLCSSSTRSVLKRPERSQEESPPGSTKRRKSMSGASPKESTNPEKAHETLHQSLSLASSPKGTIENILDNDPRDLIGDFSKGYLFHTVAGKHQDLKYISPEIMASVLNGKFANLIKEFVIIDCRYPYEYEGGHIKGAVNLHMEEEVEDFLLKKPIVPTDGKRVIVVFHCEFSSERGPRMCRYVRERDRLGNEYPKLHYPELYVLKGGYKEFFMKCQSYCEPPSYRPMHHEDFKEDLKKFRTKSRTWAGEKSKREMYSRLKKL
Description: Inhibition of human CDC25A.

Test [5] addresses T3, M-phase inducer phosphatase 2 (Homo sapiens, UniProt P30305).
T3 sequence (P30305 whole entry): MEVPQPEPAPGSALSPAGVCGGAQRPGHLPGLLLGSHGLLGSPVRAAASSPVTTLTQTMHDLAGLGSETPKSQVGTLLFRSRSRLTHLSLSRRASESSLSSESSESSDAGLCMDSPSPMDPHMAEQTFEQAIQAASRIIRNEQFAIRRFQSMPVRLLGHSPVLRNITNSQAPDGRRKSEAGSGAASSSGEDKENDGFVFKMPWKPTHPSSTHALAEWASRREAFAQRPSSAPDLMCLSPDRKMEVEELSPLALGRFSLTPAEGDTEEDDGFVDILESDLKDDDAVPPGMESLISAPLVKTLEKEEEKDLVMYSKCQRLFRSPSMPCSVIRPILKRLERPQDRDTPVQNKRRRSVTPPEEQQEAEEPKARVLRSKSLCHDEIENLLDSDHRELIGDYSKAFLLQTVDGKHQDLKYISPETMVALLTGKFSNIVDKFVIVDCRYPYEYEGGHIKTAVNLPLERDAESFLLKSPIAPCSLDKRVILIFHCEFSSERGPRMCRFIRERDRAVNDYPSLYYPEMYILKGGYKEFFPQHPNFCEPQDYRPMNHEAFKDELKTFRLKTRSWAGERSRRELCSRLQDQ
Description: Inhibition of human Cdc25B.

Test [6] has as its target T4, Tyrosine-protein phosphatase non-receptor type 2 (Homo sapiens, UniProt P17706).
T4 sequence (P17706 whole entry): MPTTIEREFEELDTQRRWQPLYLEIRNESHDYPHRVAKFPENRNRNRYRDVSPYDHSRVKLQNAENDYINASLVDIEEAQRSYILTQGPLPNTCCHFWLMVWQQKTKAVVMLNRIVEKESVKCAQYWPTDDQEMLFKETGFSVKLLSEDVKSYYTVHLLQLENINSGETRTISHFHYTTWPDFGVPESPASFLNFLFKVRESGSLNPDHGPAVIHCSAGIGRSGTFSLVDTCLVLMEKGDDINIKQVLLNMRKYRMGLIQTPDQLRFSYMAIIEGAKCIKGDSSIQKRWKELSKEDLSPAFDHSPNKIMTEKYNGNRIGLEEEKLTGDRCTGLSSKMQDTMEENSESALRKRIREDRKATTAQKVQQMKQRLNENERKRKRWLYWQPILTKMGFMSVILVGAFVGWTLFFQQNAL
Description: Inhibition of TCPTP.

In a further test the test system is A549. In words: Cytotoxicity against human A549 cells after 72 hrs by MTT assay. To be noted: A549, 72 h. The format is functional, cell-based. The gist of the method: as §1
For test [7], the target named is T5, Tyrosine-protein phosphatase non-receptor type 1 (Homo sapiens, UniProt P18031).
T5 sequence (P18031 whole entry): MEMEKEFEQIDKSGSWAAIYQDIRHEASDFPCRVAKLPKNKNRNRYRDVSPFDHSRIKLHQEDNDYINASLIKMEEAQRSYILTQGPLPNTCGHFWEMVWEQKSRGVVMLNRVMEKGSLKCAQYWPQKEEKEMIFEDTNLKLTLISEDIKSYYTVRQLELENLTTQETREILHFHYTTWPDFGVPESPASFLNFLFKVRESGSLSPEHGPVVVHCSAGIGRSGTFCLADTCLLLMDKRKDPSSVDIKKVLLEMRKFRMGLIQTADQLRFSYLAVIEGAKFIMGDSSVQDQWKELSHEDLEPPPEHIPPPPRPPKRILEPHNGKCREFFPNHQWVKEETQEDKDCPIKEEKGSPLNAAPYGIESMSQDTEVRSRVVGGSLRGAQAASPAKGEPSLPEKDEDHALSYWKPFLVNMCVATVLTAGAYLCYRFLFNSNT
In words: Inhibition of human recombinant […] catalytic domain using pNPP substrate. The gist of the method: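 Recombinant human PTP1B catalytic domain (30 nM) with 2 mM pNPP in 50 mM MOPS, pH 6.5, at 30 °C. Inhibitor diluted around the estimated IC50. Initial rate taken from the early linear part of the 405 nm trace over 2 min. IC50 from nonlinear fit of % inhibition vs [I] with a Hill-coefficient equation. Means of three experiments.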

The subject of the next test is HCT-116. In words: Cytotoxicity against human HCT116 cells after 72 hrs by MTT assay. The format is functional, cell-based. As to conditions: HCT-116, 72 h. In outline:
as §1

The target of test [8] is T5, Tyrosine-protein phosphatase non-receptor type 1. In words: Competitive inhibition of human recombinant […] catalytic domain using pNPP substrate at 30 degC and pH 6.5 by Eadie-Hofstee plot. In outline:
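For the inhibition-mode study, 30 nM PTP1B was run in 50 mM MOPS, pH 6.5, at 30 °C. pNPP was varied in twofold dilutions up to 80 mM, at several inhibitor concentrations. pNP release was read at 405 nm.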

Test [9] addresses T6, M-phase inducer phosphatase 2 (Homo sapiens) (UniProt P30305).
T6 sequence (whole entry): T3 sequence (P30305 whole entry)
In words: Mixed type inhibition of human Cdc25B using pNPP substrate at 30 degC and pH 6.5 by Eadie-Hofstee plot.

Active and inactive are the calls of the source. No cut-off for these calls is given here.

Sequence of Tyrosine-protein phosphatase non-receptor type 6 (P29350 whole entry): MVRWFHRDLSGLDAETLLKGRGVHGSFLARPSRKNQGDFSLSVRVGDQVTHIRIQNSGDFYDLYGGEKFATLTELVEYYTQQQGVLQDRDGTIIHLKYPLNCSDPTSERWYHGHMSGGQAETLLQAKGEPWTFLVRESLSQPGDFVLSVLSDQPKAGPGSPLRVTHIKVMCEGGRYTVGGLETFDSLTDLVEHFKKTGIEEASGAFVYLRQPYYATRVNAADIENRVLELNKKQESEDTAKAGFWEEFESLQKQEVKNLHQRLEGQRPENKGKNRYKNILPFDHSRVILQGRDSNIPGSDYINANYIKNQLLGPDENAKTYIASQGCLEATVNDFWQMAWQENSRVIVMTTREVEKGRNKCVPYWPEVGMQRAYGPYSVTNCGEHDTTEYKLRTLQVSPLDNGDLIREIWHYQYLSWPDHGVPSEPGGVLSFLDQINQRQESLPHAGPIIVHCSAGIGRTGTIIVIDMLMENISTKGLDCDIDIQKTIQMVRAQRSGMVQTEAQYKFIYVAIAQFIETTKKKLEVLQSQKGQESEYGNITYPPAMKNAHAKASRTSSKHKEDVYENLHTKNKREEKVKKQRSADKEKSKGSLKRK

In the case of `CO[C@H]1O[C@H](Cn2cc(CO[C@@H](C)[C@H](NC(=O)OC(C)(C)C)C(=O)O)nn2)[C@@H](OCc2ccccc2)[C@H](OCc2ccccc2)[C@@H]1OCc1ccccc1`, the IC50 (commonly the concentration needed to halve the response being measured) was 53.7 µM in the test with HeLa; above 120 µM in [1]; above 120 µM in test [2]; above 120 µM in test [3]; 51.6 µM in test [4]; 12.2 µM in test [5]. Moreover, the concentration for half-maximal inhibition (IC50) came to 105 µM in test [6], 57.2 µM in the test on A549, 26 µM in [7] and 32.2 µM in the test with HCT-116.
On to `C[C@H](OCc1cn([C@@H]2O[C@H](COCc3ccccc3)[C@@H](OCc3ccccc3)[C@H](OCc3ccccc3)[C@H]2OCc2ccccc2)nn1)[C@H](NC(=O)OC(C)(C)C)C(=O)O`, for which the half-maximal inhibitory concentration (IC50) in the test with HeLa was 31.5 µM; in test [1], above 120 µM; in [2], above 120 µM; in test [3] it was above 120 µM; in [4], 53 µM; in test [5], 11.6 µM. The IC50 in test [6] stood at 38.6 µM; in the test on A549 it was 25.3 µM; in [7], 7.1 µM; in the test on HCT-116 it was 12 µM.
Take `CO[C@H]1O[C@H](Cn2cc(COC[C@H](NC(=O)OC(C)(C)C)C(=O)O)nn2)[C@H](OCc2ccccc2)[C@H](OCc2ccccc2)[C@H]1OCc1ccccc1`: the 50% inhibitory concentration (IC50) with HeLa was above 120 µM; in test [1], above 120 µM; in test [2] it was above 120 µM; in test [3] it was above 120 µM; in test [4], above 120 µM; in [5], 20.6 µM. For the same compound, the 50% inhibitory concentration (IC50) in [6] was 54.9 µM; with A549, above 120 µM; in test [7] it was 20.9 µM; in the test on HCT-116 it was above 120 µM.
As for `CO[C@H]1O[C@H](Cn2cc(CO[C@@H](C)[C@H](NC(=O)OC(C)(C)C)C(=O)O)nn2)[C@H](OCc2ccccc2)[C@H](OCc2ccccc2)[C@H]1OCc1ccccc1`, the IC50 in the test with HeLa was 56.4 µM; in test [1], above 120 µM; in test [2] it was above 120 µM; in test [3], above 120 µM; in test [4] it was above 120 µM; in test [5], 31.1 µM. Moreover, the half-maximal inhibitory concentration (IC50) in test [6] is above 120 µM; in the test with A549 it was 108 µM; in test [7], 15.3 µM; in the test on HCT-116, 36.6 µM.
In the case of `CO[C@H]1O[C@H](Cn2cc(COC[C@H](NC(=O)OC(C)(C)C)C(=O)O)nn2)[C@@H](OCc2ccccc2)[C@H](OCc2ccccc2)[C@H]1OCc1ccccc1`, the IC50 in the test on HeLa was 75.4 µM; in test [1] it was above 120 µM; in test [2], above 120 µM; in [3] it was above 120 µM; in test [4], above 120 µM; in test [5], 67.5 µM. Besides, the IC50 in test [6] is above 120 µM; with A549 it was 120 µM; in test [7], 67.8 µM; in the test with HCT-116, 46.3 µM.
Turning to `CC(C)(C)OC(=O)N[C@@H](COCc1cn([C@@H]2O[C@H](CO)[C@@H](O)[C@H](O)[C@H]2O)nn1)C(=O)O`, the IC50 in test [1], in test [2], in test [3], in test [5] and in test [7] was above 120 µM throughout.
Regarding `CO[C@H]1O[C@H](Cn2cc(CO[C@@H](C)[C@H](NC(=O)OC(C)(C)C)C(=O)O)nn2)[C@@H](OCc2ccccc2)[C@H](OCc2ccccc2)[C@H]1OCc1ccccc1`, the half-maximal inhibitory concentration (IC50) with HeLa is 69.5 µM; in [1], above 120 µM; in test [2], above 120 µM; in test [3] it was above 120 µM; in [4], 119 µM; in [5], 27.1 µM. For the same compound, the IC50 in [6] amounted to 80.7 µM; with A549, 62.8 µM; in test [7] it was 22.3 µM; in the test on HCT-116, 33.5 µM.
`CO[C@H]1O[C@H](Cn2cc(COC[C@H](NC(=O)OC(C)(C)C)C(=O)O)nn2)[C@@H](OCc2ccccc2)[C@H](OCc2ccccc2)[C@@H]1OCc1ccccc1`: the IC50 was 54.2 µM with HeLa; above 120 µM in [1]; above 120 µM in test [2]; above 120 µM in test [3]; 26.8 µM in test [4]; 8.2 µM in [5]. In addition, the IC50 in [6] was determined as 89.2 µM; in the test with A549, 97.3 µM; in test [7] it was 18.5 µM; in the test on HCT-116 it was 32.3 µM.
In the case of `CC(C)(C)OC(=O)N[C@@H](COCc1cn([C@@H]2O[C@H](COCc3ccccc3)[C@@H](OCc3ccccc3)[C@H](OCc3ccccc3)[C@H]2OCc2ccccc2)nn1)C(=O)O`, the IC50 with HeLa was 25.3 µM; in test [1], 40.4 µM; in [2], 47.6 µM; in test [3], above 120 µM; in [4], 24.3 µM; in [5], 6.2 µM. Further, the IC50 in test [6] is 12.5 µM; with A549, 35.2 µM; in test [7] it was 5.9 µM; with HCT-116, 12.8 µM. For the same compound, the inhibition constant Ki (commonly the equilibrium dissociation constant of an inhibitor or competing ligand from its target) in [8] is 3.9 µM. For the same compound, in test [9], the inhibition entry is “Active”.

These data come from ChEMBL document CHEMBL1795285, “Facile fabrication of promising protein tyrosine phosphatase (PTP) inhibitor entities based on 'clicked' serine/threonine-monosaccharide hybrids” (Bioorg Med Chem, 2011).
